# Measured values from ChEMBL document CHEMBL1158073, “Bioactive compounds from the seed fungus Menisporopsis theobromae BCC 3975” (J Nat Prod, 2006).
# Where a name gives a salt, the structure may show the parent alone.
# Columns and labels:
# [1] = test system: KB; experiment: Cytotoxicity against human KB cells by colorimetric method; type: functional, cell-based
# [2] = test system: Mycobacterium tuberculosis; experiment: Antimycobacterial activity against Mycobacterium tuberculosis H37Ra by microplate alamar blue assay; type: functional
# Summary of the method: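 M. tuberculosis H37Ra tested by microplate Alamar Blue assay, value reported as MIC. Isoniazid and kanamycin sulfate as reference compounds.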
# [3] = test system: NCI-H187; experiment: Cytotoxicity against human NCI-H187 cells by colorimetric method; type: functional, cell-based
# Summary of the method: (§1)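 Colorimetric cytotoxicity assay following Skehan and co-workers. Cells: BC-1 (human breast cancer) and NCI-H187 (human small cell lung cancer). IC50 values reported in μM. Ellipticine served as the standard positive control.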
# [4] = Cytotoxicity against human BC1 cells by colorimetric method; type: functional, cell-based; summary of the method: as §1
# [5] = test system: Plasmodium falciparum; experiment: Antimalarial activity against multidrug-resistant Plasmodium falciparum K1 by [3H]hypoxanthine uptake; type: functional, organism-based
# Summary of the method: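 P. falciparum K1 kept in continuous culture; in vitro microculture radioisotope method. IC50 taken as the concentration giving 50% reduction in parasite growth, read as uptake of [3H]hypoxanthine. Dihydroartemisinin as positive control.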
Compound,IC50 [1] [µM],MIC [2] [µM],IC50 [3] [µM],IC50 [4] [µM],IC50 [5] [µM]
CCCCC/C=C/C(O)C(O)/C=C/c1c(CC(O)C(C)(C)O)ccc(O)c1CO (stereo unspecified),> 49,245,> 49,> 49,> 49
O=C1c2c(O)cccc2[C@H](O)[C@H](O)[C@H]1O,> 95.2,952,56.6,> 95.2,> 95.2
CC(O)CCC/C=C/C(O)C(O)/C=C/c1c(CC(O)C(C)(C)O)ccc(O)c1C=O (stereo unspecified),> 47.3,474,> 47.3,> 47.3,> 47.3
CCCC(=O)CC/C=C/[C@H](O)[C@@H]1O[C@H]1CO,> 30.3,> 303,> 30.3,> 30.3,> 30.3
C/C=C(\C)C(=O)C(C)C(O)C(C)C(=O)O[C@H]1C=COC=C2C[C@@]3(SC)C(=O)N4[C@H]5C(=CC=C[C@@H]5O)[C@@H](O)[C@@]4(SC)C(=O)N3[C@@H]21 (stereo partly specified),> 30.9,155,22.9,29.2,> 30.9
C/C=C(\C)C(=O)C(C)C(O)C(C)C(=O)O[C@H]1C=COC=C2C[C@@]3(SC)C(=O)N4c5c(O)cccc5[C@@H](O)[C@@]4(SC)C(=O)N3[C@@H]21 (stereo partly specified),> 31,1.24,20.3,> 31,2.95
CS[C@@]12CC3=CC=C[C@H](O)[C@H]3N1C(=O)[C@]1(SC)CC3=COC=C[C@H](O)[C@H]3N1C2=O,> 46,7.14,> 46,> 46,> 46
C/C=C/C(C=O)=C\C=C\C(O)C(O)[C@@H]1O[C@H]1CO (relative stereo),> 78.7,> 787,> 78.7,> 78.7,> 78.7
C[C@H]1[C@@H](O)O[C@@H]2O[C@@]3(C)CC[C@H]4[C@H](C)CC[C@@H]1[C@@]24OO3 [ARTENIMOL],–,–,–,–,0.004
Cc1c2ccncc2c(C)c2c1[nH]c1ccccc12 [ELLIPTECINE],5.41,–,1.59,5.93,–
NNC(=O)c1ccncc1 [ISONIAZID],–,0.29,–,–,–
NC[C@H]1O[C@H](O[C@H]2[C@H](O)[C@@H](O[C@H]3O[C@H](CO)[C@@H](O)[C@H](N)[C@H]3O)[C@H](N)C[C@@H]2N)[C@H](O)[C@@H](O)[C@@H]1O [KANAMYCIN SULFATE],–,3.43,–,–,–
